Reference: ChEMBL document CHEMBL1128719, “The synthesis, structure-activity, and structure-side effect relationships of a series of 8-alkoxy- and 5-amino-8-alkoxyquinolone antibacterial agents” (J Med Chem, 1995)
In brackets after ≈: the same amount, converted by molar mass.

How the values were obtained:
Cutibacterium acnes = test: In vitro antibacterial activity was tested for Propion acnes PA5-1; format: functional
How it was run: (§1)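 Microtitration (microdilution) MIC determination in μg/mL against a panel of Gram-positive, Gram-negative and anaerobic organisms. Values come from duplicate or triplicate experiments and are stated accurate to ±50%.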

Bacteroides fragilis = test: In vitro antibacterial activity against Bacteroides fragilis BFA; format: functional; how it was run: as §1
V79 [1] = test: (§2) Clonogenic cytotoxicity against Chinese hamster V-79 cells; format: functional, cell-based; settings: Cricetulus griseus
How it was run: (§3)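 Chinese hamster V-79 cells grown overnight, then exposed to drug 3 h at 37 °C; drug medium replaced with fresh medium, cells incubated 5 days and scored for colony formation. IC50 (μg/mL) taken as concentration inhibiting colony formation by 50% versus control.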

[2] = system: Peptoniphilus asaccharolyticus; test: In vitro antibacterial activity was tested for Pepto asac PA 3-1; format: functional; how it was run: as §1
Mus musculus [3] = organism: Mus musculus; test: (§4) Phototoxic skin reaction in depilated female CD-1 mice; format: toxicity, organism-based; settings: in vivo
How it was run: (§5)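 Female CD-1 mice, depilated, given a single oral or subcutaneous dose. UVA (320–400 nm) exposure for 3 h, starting 1 h post-dose. Initial doses were 30, 100 and 300 mg/kg. PTD50 (dose giving phototoxic skin reaction in 50% of mice) derived by probit method. First day of positive reaction and no-effect dose taken from raw data.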

Clostridium perfringens = test: In vitro antibacterial activity against Clostridium perfringens CP 3-1; format: functional
Clostridioides difficile [4] = test: (§6) In vitro antibacterial activity was tested for Clostridium diff CD1-1; format: functional
Staphylococcus aureus [5] = test: In vitro antibacterial activity was tested for Staphylococcus aureus H228; format: functional; how it was run: as §1
Enterococcus faecalis = test: In vitro antibacterial activity was tested for Streptococcus faecalis MGH-2; format: functional; how it was run: as §1
Staphylococcus aureus [6] = test: In vitro antibacterial activity was tested for Staphylococcus aureus UC-76; format: functional; how it was run: as §1
Pseudomonas aeruginosa = test: In vitro antibacterial activity was tested for Pseudomonas aeruginosa UI-18; format: functional; how it was run: as §1
Streptococcus pneumoniae = test: In vitro antibacterial activity was tested for Streptococcus pneumoniae SV-1; format: functional; how it was run: as §1
Klebsiella pneumoniae = test: In vitro antibacterial activity was tested for Klebsiella pneumoniae MGH-2; format: functional; how it was run: as §1
Escherichia coli [7] = test: In vitro antibacterial activity was tested for Escherichia coli H560; format: functional; how it was run: as §1
Streptococcus pyogenes = test: In vitro antibacterial activity was tested for Streptococcus pyogenes C203; format: functional; how it was run: as §1
Enterobacter cloacae = test: In vitro antibacterial activity was tested for Enterobacter cloacae HA2646; format: functional
Escherichia coli [8] = test: In vitro antibacterial activity was tested for Escherichia coli Vogel; format: functional; how it was run: as §1
Providencia rettgeri = test: In vitro antibacterial activity was tested for Providencia rettgeri H1771; format: functional; how it was run: as §1
Mus musculus [9] = organism: Mus musculus; test: as §4; format: functional; how it was run: as §5
Clostridioides difficile [10] = test: as §6; format: functional; how it was run: as §1; remark: listed apart in the source
V79 [11] = test: as §2; format: functional; settings: Cricetulus griseus; how it was run: as §3
Mus musculus [12] = organism: Mus musculus; test: phototoxic skin reaction in depilated female CD-1 mice; format: functional
How it was run: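 Depilated female CD-1 mice given a single oral or subcutaneous dose; UVA (320–400 nm) exposure for 3 h starting 1 h post-dose. Initial doses 30, 100 and 300 mg/kg. PTD50 (dose giving phototoxic skin reaction in 50% of mice) calculated by probit method; first day of positive reaction and no-effect dose also taken from raw data.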

Row | Structure (SMILES) | MIC (Cutibacterium acnes) | MIC (Bacteroides fragilis) | IC50 (V79 [1]) | MIC [2] | PTD50 (Mus musculus [3]) | MIC (Clostridium perfringens) | MIC (Clostridioides difficile [4]) | MIC (Staphylococcus aureus [5]) | MIC (Enterococcus faecalis) | MIC (Staphylococcus aureus [6]) | MIC (Pseudomonas aeruginosa) | MIC (Streptococcus pneumoniae) | MIC (Klebsiella pneumoniae) | MIC (Escherichia coli [7]) | MIC (Streptococcus pyogenes) | MIC (Enterobacter cloacae) | MIC (Escherichia coli [8]) | MIC (Providencia rettgeri) | other results
1 | C[C@@H]1CN(c2cc3c(cc2F)c(=O)c(C(=O)O)cn3C2CC2)C[C@H](C)N1 | 0.8 µg/mL (≈ 2.23 µM) | 1.6 µg/mL (≈ 4.45 µM) | > 500 µg/mL | 0.4 µg/mL (≈ 1.11 µM) | < 100 mg | 0.2 µg/mL (≈ 0.556 µM) | 6.3 µg/mL (≈ 17.5 µM) | – | – | – | – | – | – | – | – | – | – | – | –
2 | NCC1CCCN(c2c(F)cc3c(=O)c(C(=O)O)cn(C4CC4)c3c2F)C1 (stereo unspecified) | 0.8 µg/mL (≈ 2.12 µM) | 1.6 µg/mL (≈ 4.24 µM) | 43 µg/mL (≈ 114 µM) | 0.4 µg/mL (≈ 1.06 µM) | – | 0.2 µg/mL (≈ 0.53 µM) | 0.8 µg/mL (≈ 2.12 µM) | 0.1 µg/mL (≈ 0.265 µM) | 0.05 µg/mL (≈ 0.132 µM) | 0.2 µg/mL (≈ 0.53 µM) | 0.4 µg/mL (≈ 1.06 µM) | 0.013 µg/mL (≈ 0.0344 µM) | 0.2 µg/mL (≈ 0.53 µM) | 0.05 µg/mL (≈ 0.132 µM) | 0.013 µg/mL (≈ 0.0344 µM) | 0.05 µg/mL (≈ 0.132 µM) | 0.05 µg/mL (≈ 0.132 µM) | 0.2 µg/mL (≈ 0.53 µM) | –
3 | NCC1CCCN(c2cc3c(cc2F)c(=O)c(C(=O)O)cn3C2CC2)C1 (stereo unspecified) | – | – | 220 µg/mL (≈ 612 µM) | – | – | – | – | 0.8 µg/mL (≈ 2.23 µM) | 0.2 µg/mL (≈ 0.556 µM) | 0.1 µg/mL (≈ 0.278 µM) | 3.1 µg/mL (≈ 8.63 µM) | 0.1 µg/mL (≈ 0.278 µM) | 0.8 µg/mL (≈ 2.23 µM) | 0.4 µg/mL (≈ 1.11 µM) | 0.05 µg/mL (≈ 0.139 µM) | 0.4 µg/mL (≈ 1.11 µM) | 0.4 µg/mL (≈ 1.11 µM) | 1.6 µg/mL (≈ 4.45 µM) | –
4 | NCC1CCCN(c2c(F)cc3c(=O)c(C(=O)O)cn(C4CC4)c3c2Cl)C1 (stereo unspecified) | – | – | 17 µg/mL (≈ 43.2 µM) | – | – | – | – | 0.025 µg/mL (≈ 0.0635 µM) | 0.05 µg/mL (≈ 0.127 µM) | 0.003 µg/mL (≈ 0.00762 µM) | 1.6 µg/mL (≈ 4.06 µM) | 0.003 µg/mL (≈ 0.00762 µM) | 0.2 µg/mL (≈ 0.508 µM) | 0.05 µg/mL (≈ 0.127 µM) | 0.003 µg/mL (≈ 0.00762 µM) | 0.2 µg/mL (≈ 0.508 µM) | 0.1 µg/mL (≈ 0.254 µM) | 0.2 µg/mL (≈ 0.508 µM) | –
5 | NC1CCN(c2c(F)cc3c(=O)c(C(=O)O)cn(C4CC4)c3c2F)C1 (stereo unspecified) | 0.2 µg/mL (≈ 0.573 µM) | 0.2 µg/mL (≈ 0.573 µM) | – | 0.4 µg/mL (≈ 1.15 µM) | 7.5 mg | 0.05 µg/mL (≈ 0.143 µM) | – | 0.05 µg/mL (≈ 0.143 µM) | 0.05 µg/mL (≈ 0.143 µM) | 0.025 µg/mL (≈ 0.0716 µM) | 0.1 µg/mL (≈ 0.286 µM) | 0.05 µg/mL (≈ 0.143 µM) | 0.025 µg/mL (≈ 0.0716 µM) | 0.006 µg/mL (≈ 0.0172 µM) | 0.05 µg/mL (≈ 0.143 µM) | 0.025 µg/mL (≈ 0.0716 µM) | 0.013 µg/mL (≈ 0.0372 µM) | 0.05 µg/mL (≈ 0.143 µM) | No effect dose (Mus musculus [9]): 3 mg; MIC (Clostridioides difficile [10]): 0.4 µg/mL (≈ 1.15 µM)
6 | NC1CCN(c2nc3c(cc2F)c(=O)c(C(=O)O)cn3C2CC2)C1 (stereo unspecified) | 0.2 µg/mL (≈ 0.602 µM) | 1.6 µg/mL (≈ 4.81 µM) | – | 0.8 µg/mL (≈ 2.41 µM) | > 100 mg | 0.1 µg/mL (≈ 0.301 µM) | 6.3 µg/mL (≈ 19 µM) | – | – | – | – | – | – | – | – | – | – | – | MIC (V79 [11]): 98 µg/mL (≈ 295 µM); Photoxic reaction (Mus musculus [12]): 100 mg
7 | COc1c(N2CCCC(CN)C2)c(F)cc2c(=O)c(C(=O)O)cn(C3CC3)c12 (stereo unspecified) | – | – | – | – | – | – | – | 0.05 µg/mL (≈ 0.128 µM) | 0.05 µg/mL (≈ 0.128 µM) | 0.006 µg/mL (≈ 0.0154 µM) | 3.1 µg/mL (≈ 7.96 µM) | 0.006 µg/mL (≈ 0.0154 µM) | 0.4 µg/mL (≈ 1.03 µM) | 0.1 µg/mL (≈ 0.257 µM) | 0.006 µg/mL (≈ 0.0154 µM) | 0.2 µg/mL (≈ 0.514 µM) | 0.2 µg/mL (≈ 0.514 µM) | 0.8 µg/mL (≈ 2.05 µM) | MIC (V79 [11]): 22 µg/mL (≈ 56.5 µM)
8 | COc1c(N2CCNC(C)C2)c(F)cc2c(=O)c(C(=O)O)cn(C3CC3)c12 (stereo unspecified) [GATIFLOXACIN] | 0.4 µg/mL (≈ 1.07 µM) | 0.4 µg/mL (≈ 1.07 µM) | 85 µg/mL (≈ 226 µM) | 0.8 µg/mL (≈ 2.13 µM) | – | 0.4 µg/mL (≈ 1.07 µM) | 1.6 µg/mL (≈ 4.26 µM) | 0.2 µg/mL (≈ 0.533 µM) | 0.2 µg/mL (≈ 0.533 µM) | 0.05 µg/mL (≈ 0.133 µM) | 0.8 µg/mL (≈ 2.13 µM) | 0.1 µg/mL (≈ 0.266 µM) | 0.1 µg/mL (≈ 0.266 µM) | 0.05 µg/mL (≈ 0.133 µM) | 0.1 µg/mL (≈ 0.266 µM) | 0.05 µg/mL (≈ 0.133 µM) | 0.05 µg/mL (≈ 0.133 µM) | 0.2 µg/mL (≈ 0.533 µM) | –
9 | C[C@@H]1CN(c2c(F)c(N)c3c(=O)c(C(=O)O)cn(C4CC4)c3c2F)C[C@H](C)N1 [SPARFLOXACIN] | 0.4 µg/mL (≈ 1.02 µM) | 1.6 µg/mL (≈ 4.08 µM) | 370 µg/mL (≈ 943 µM) | 0.4 µg/mL (≈ 1.02 µM) | 28 mg | 0.2 µg/mL (≈ 0.51 µM) | 6.3 µg/mL (≈ 16.1 µM) | – | – | – | – | – | – | – | – | – | – | – | No effect dose (Mus musculus [9]): 18 mg
